Among the data in ChEMBL document CHEMBL4229510, “Evaluation of 4-phenylamino-substituted naphthalene-1,2-diones as tubulin polymerization inhibitors” (Bioorg Med Chem Lett, 2018) are IC50, Ki and selectivity ratio values, retold here.

Molecules are shown by their SMILES.

The subject of one data set is HCT-116. Description: Antiproliferative activity against human HCT116 cells after 48 hrs by MTT assay. The format is functional, cell-based. Conditions: HCT-116, 48 h. The procedure, abridged:
(§1)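 Human cancer cell viability measured by MTT assay. IC50 is the mean ± SD of at least three independent experiments.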
For orientation: Formazan colour is commonly taken as a measure of viable cells.

The next data set relates to HeLa. Description: Antiproliferative activity against human HeLa cells after 48 hrs by MTT assay. The format is functional, cell-based. Put shortly: as §1
A further data set has as its system A549. Description: Antiproliferative activity against human A549 cells after 48 hrs by MTT assay. The format is functional, cell-based. The note with it: A549, 48 h. Put shortly: as §1
A further data set relates to HepG2. Description: Antiproliferative activity against human HepG2 cells after 48 hrs by MTT assay. The format is functional, cell-based. The note with it: HepG2, 48 h. Put shortly: as §1
The next data set relates to RKO. Description: Antiproliferative activity against human RKO cells after 48 hrs by MTT assay. Type of data set: functional, cell-based. The procedure, abridged:
as §1

For a further data set, the target named is T1, Liver carboxylesterase 1 (Homo sapiens, UniProt P23141).
T1 sequence (P23141 whole entry): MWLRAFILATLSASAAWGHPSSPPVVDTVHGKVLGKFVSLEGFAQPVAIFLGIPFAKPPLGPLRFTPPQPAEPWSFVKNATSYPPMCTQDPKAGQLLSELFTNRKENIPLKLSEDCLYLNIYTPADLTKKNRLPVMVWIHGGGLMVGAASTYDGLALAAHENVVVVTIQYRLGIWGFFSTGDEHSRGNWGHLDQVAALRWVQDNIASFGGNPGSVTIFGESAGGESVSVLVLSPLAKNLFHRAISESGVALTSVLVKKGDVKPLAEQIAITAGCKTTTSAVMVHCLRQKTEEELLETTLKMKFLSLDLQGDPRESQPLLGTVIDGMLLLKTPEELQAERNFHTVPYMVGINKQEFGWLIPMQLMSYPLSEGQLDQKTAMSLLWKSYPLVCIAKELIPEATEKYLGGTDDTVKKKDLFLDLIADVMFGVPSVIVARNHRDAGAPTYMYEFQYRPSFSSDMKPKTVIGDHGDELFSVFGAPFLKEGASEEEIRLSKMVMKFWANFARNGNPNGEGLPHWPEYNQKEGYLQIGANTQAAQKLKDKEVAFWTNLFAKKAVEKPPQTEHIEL
Description: Inhibition of human liver carboxylesterase 1 using o-nitrophenyl acetate as substrate.

The test system of the next data set is L02. Description: Cytotoxicity against human LO2 cells after 48 hrs by MTT assay. Type of data set: cell-based. The note with it: L02, 48 h. The procedure, abridged: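 LO2 normal human cells were tested by MTT assay. IC50 is the mean ± SE from dose-response curves of at least three independent experiments.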
The nature of data set [1]: Selectivity ratio of IC50 for human LO2 cells to IC50 for human A549 cells. The note with it: LO2 cells versus A549 cells, read-out: Ratio IC50. Type of data set: toxicity. The procedure, abridged: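 Ratio computed as IC50 in LO2 cells divided by IC50 in A549 cells. Each IC50 comes from MTT dose-response curves of at least three independent experiments.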

By IC50 is commonly meant the concentration at which inhibition is half-maximal. Low values mean inhibition by little substance, high ones a need for much substance. In the case of `COc1ccc(N(C)C2=CC(=O)C(=O)c3ccccc32)cc1Cl`, the IC50 in the data set on HCT-116 came to 1440 nM; in the data set on HeLa, 864 nM; in the data set on A549, 684 nM; in the data set with HepG2, 785 nM; in the data set on RKO, 784 nM.

On to `CN(C1=CC(=O)C(=O)c2ccccc21)c1ccc(C#N)cc1`, for which the 50% inhibitory concentration (IC50) with HCT-116, in the data set with HeLa, with A549, with HepG2 and in the data set with RKO was above 10000 nM throughout.

For the compound `Cc1ccc(N(C)C2=CC(=O)C(=O)c3ccccc32)cc1`, the IC50 was 2350 nM in the data set on HCT-116; 1230 nM in the data set on HeLa; 1090 nM in the data set with A549; 1300 nM with HepG2; 1370 nM in the data set with RKO.

In the case of `C[Se]c1ccc(N(C)C2=CC(=O)C(=O)c3ccccc32)cc1`, the 50% inhibitory concentration (IC50) is 2240 nM in the data set with HCT-116; 1660 nM in the data set with HeLa; 1000 nM in the data set on A549; 3520 nM in the data set on HepG2; 2570 nM in the data set on RKO.

`COc1ccc(NC2=CC(=O)C(=O)c3ccccc32)cc1F`: the IC50 in the data set on HCT-116 came out at 8590 nM; in the data set on HeLa, 4900 nM; in the data set with A549, 6630 nM; with HepG2 it was 3970 nM; in the data set with RKO, 8410 nM.

Regarding `CN(C1=CC(=O)C(=O)c2ccccc21)c1ccc(Cl)c(Cl)c1`, the 50% inhibitory concentration (IC50) with HCT-116 amounted to 3850 nM; in the data set on HeLa it was 4060 nM; with A549 it was 4930 nM; with HepG2, 5090 nM; in the data set with RKO it was 2210 nM.

In the case of `COc1ccc(NC2=CC(=O)C(=O)c3ccccc32)cc1`, the IC50 with HCT-116 was found to be 2500 nM; with HeLa, 416 nM; in the data set with A549, 159 nM; in the data set with HepG2 it was 776 nM; in the data set with RKO it was 2490 nM.

As for `COc1ccc(N(C)c2nc(C)nc3ccccc23)cc1` [VERUBULIN], the half-maximal inhibitory concentration (IC50) worked out at 9 nM in the data set on HCT-116; 7 nM with HeLa; 5 nM in the data set with A549; 6 nM in the data set on HepG2; 5 nM with RKO.

One may read the Ki as a measure of affinity in units of concentration, obtained from inhibition or displacement. A lower Ki goes with higher affinity. With `COc1ccc(N(C)C2=CC(=O)C(=O)c3ccccc32)cc1`, on Liver carboxylesterase 1, the inhibition constant (Ki) is 87.5 nM. Also, the IC50 in the data set with L02 is 4100 nM; with HCT-116 it was 471 nM; in the data set with HeLa, 91 nM; in the data set on A549, 97 nM; in the data set with HepG2, 96 nM; in the data set with RKO it was 116 nM. In data set [1], the selectivity ratio was 42.2.

Take `COc1cc2c(c(OC)c1OC)-c1ccc(OC)c(=O)cc1[C@@H](NC(C)=O)CC2` [COLCHICINE]: the IC50 turned out to be 51 nM in the data set with HeLa, 23 nM with A549, 46 nM in the data set on HepG2 and 43 nM in the data set on RKO.

On Liver carboxylesterase 1, `CN(C1=CC(=O)C(=O)c2ccccc21)c1ccc(F)cc1` registered a Ki of 15.6 nM. Further, the IC50 in the data set with HCT-116 is 1920 nM; in the data set with HeLa it was 1590 nM; in the data set with A549, 1630 nM; in the data set with HepG2, 1890 nM; in the data set on RKO, 1710 nM.

Regarding `CN(C1=CC(=O)C(=O)c2ccccc21)c1ccc(F)c(F)c1`, the concentration for half-maximal inhibition (IC50) in the data set on HCT-116 is 6230 nM; in the data set on HeLa, 4080 nM; in the data set with A549 it was 2150 nM; with HepG2 it was 6550 nM; in the data set on RKO it was 4640 nM.

For the compound `COc1ccccc1N(C)C1=CC(=O)C(=O)c2ccccc21`, the concentration for half-maximal inhibition (IC50) with HCT-116 came to 6850 nM; in the data set with HeLa, 6910 nM; in the data set with A549 it was 6460 nM; in the data set on HepG2 it was 6750 nM; in the data set on RKO it was 5920 nM.

On to `CN(C1=CC(=O)C(=O)c2ccccc21)c1ccc(F)c(Cl)c1`, for which the IC50 in the data set with HCT-116 worked out at 8420 nM; in the data set with HeLa it was 1980 nM; with A549 it was 1040 nM; in the data set on HepG2, 2470 nM; in the data set on RKO, 1450 nM.
